Measurements from ChEMBL document CHEMBL3860041, “Synthesis, biological evaluation and molecular modeling study of some new methoxylated 2-benzylthio-quinazoline-4(3H)-ones as nonclassical antifolates” (Bioorg Med Chem Lett, 2016).

Columns and labels:
Assay type in all cases: functional
Cancer cell lines [1] = experiment: Potency index, ratio of 5-fluorouracil GI50 to compound GI50 for human prostate cancer cells
How it was run: (§1)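 GI50 for each cell line came from NCI panel testing over a 5-log dose range, with 5-fluorouracil tested alongside as the reference drug. The index relates the 5-fluorouracil GI50 to the compound GI50 within each tumour subpanel.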

[2] = Growth inhibition of human SN12C cells at 10 uM after 48 hrs by SRB assay relative to control; conditions: read-out: GI
How it was run: (§2)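 Primary screen across the full NCI 60 human tumour cell line panel, which covers nine tumour subpanels. A single dose of 10 μM was applied to each line, and growth was recorded for each cell line.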

[3] = Growth inhibition of human colon cancer cells after 48 hrs by SRB assay; conditions: Cancer cell lines
How it was run: (§3)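 Follow-up NCI panel testing over a 5-log dose range for each cell line. GI50, TGI and LC50 were monitored, with 5-fluorouracil run as the positive control. Values are grouped by tumour subpanel.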

[4] = Growth inhibition of human HCT116 cells at 10 uM after 48 hrs by SRB assay relative to control; conditions: HCT-116, 48 h, read-out: GI
How it was run: (§4)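 NCI 60-cell-line panel, nine tumor subpanels; compounds tested at a single dose of 10 μM in the primary screen.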

[5] = Growth inhibition of human Hs 578T cells at 10 uM after 48 hrs by SRB assay relative to control; conditions: read-out: GI; how it was run: as §4
[6] = Growth inhibition of human MALME-3M cells at 10 uM after 48 hrs by SRB assay relative to control; conditions: read-out: GI; how it was run: as §4
[7] = Growth inhibition of human NCI-322M cells at 10 uM after 48 hrs by SRB assay relative to control; conditions: read-out: GI; how it was run: as §4
[8] = Growth inhibition of human HCT15 cells at 10 uM after 48 hrs by SRB assay relative to control; conditions: HCT-15, 48 h, read-out: GI; how it was run: as §4
[9] = Growth inhibition of human MOLT4 cells at 10 uM after 48 hrs by SRB assay relative to control; conditions: MOLT-4, 48 h, read-out: GI; how it was run: as §4
[10] = Growth inhibition of human 786-0 cells at 10 uM after 48 hrs by SRB assay relative to control; conditions: 786-0, 48 h, read-out: GI; how it was run: as §4
[11] = Growth inhibition of human T47D cells at 10 uM after 48 hrs by SRB assay relative to control; conditions: read-out: GI; how it was run: as §2
[12] = Growth inhibition of human non-small cell lung cancer cells after 48 hrs by SRB assay; conditions: Cancer cell lines; how it was run: as §3
[13] = Growth inhibition of human NCI-H460 cells at 10 uM after 48 hrs by SRB assay relative to control; conditions: NCI-H460, 48 h, read-out: GI; how it was run: as §4
[14] = Growth inhibition of human RPMI8226 cells at 10 uM after 48 hrs by SRB assay relative to control; conditions: RPMI-8226, 48 h, read-out: GI; how it was run: as §4
[15] = Growth inhibition of human SF539 cells at 10 uM after 48 hrs by SRB assay relative to control; conditions: SF-539, 48 h, read-out: GI; how it was run: as §4
[16] = Growth inhibition of human SK-MEL-28 cells at 10 uM after 48 hrs by SRB assay relative to control; conditions: SK-MEL-28, 48 h, read-out: GI; how it was run: as §2
[17] = Growth inhibition of human MDA-MB-435 cells at 10 uM after 48 hrs by SRB assay relative to control; conditions: MDA-MB-435, 48 h, read-out: GI; how it was run: as §4
[18] = Growth inhibition of human OVCAR8 cells at 10 uM after 48 hrs by SRB assay relative to control; conditions: OVCAR-8, 48 h, read-out: GI; how it was run: as §4
[19] = Growth inhibition of human breast cancer cells after 48 hrs by SRB assay; conditions: Cancer cell lines; how it was run: as §3
[20] = Growth inhibition of human U251 cells at 10 uM after 48 hrs by SRB assay relative to control; conditions: U-251, 48 h, read-out: GI; how it was run: as §2
[21] = Growth inhibition of human melanoma cells after 48 hrs by SRB assay; conditions: Melanoma cell; how it was run: as §3
[22] = Growth inhibition of human HCC2998 cells at 10 uM after 48 hrs by SRB assay relative to control; conditions: HCC 2998, 48 h, read-out: GI; how it was run: as §4
[23] = Growth inhibition of human SK-MEL-5 cells at 10 uM after 48 hrs by SRB assay relative to control; conditions: SK-MEL-5, 48 h, read-out: GI; how it was run: as §2
[24] = Growth inhibition of human ACHN cells at 10 uM after 48 hrs by SRB assay relative to control; conditions: read-out: GI; how it was run: as §4
[25] = Growth inhibition of human HT-29 cells at 10 uM after 48 hrs by SRB assay relative to control; conditions: HT-29, 48 h, read-out: GI; how it was run: as §4
Cancer cell lines [26] = experiment: Potency index, ratio of 5-fluorouracil GI50 to compound GI50 for human colon cancer cells; how it was run: as §1
[27] = Growth inhibition of human A549 cells at 10 uM after 48 hrs by SRB assay relative to control; conditions: A549, 48 h, read-out: GI; how it was run: as §4
[28] = Growth inhibition of human UO31 cells at 10 uM after 48 hrs by SRB assay relative to control; conditions: UO-31, 48 h, read-out: GI; how it was run: as §2
[29] = Growth inhibition of human OVCAR5 cells at 10 uM after 48 hrs by SRB assay relative to control; conditions: OVCAR-5, 48 h, read-out: GI; how it was run: as §4
Cancer cell lines [30] = experiment: Potency index, ratio of 5-fluorouracil GI50 to compound GI50 for human non-small cell lung cancer cells; how it was run: as §1
[31] = Growth inhibition of human SK-MEL-2 cells at 10 uM after 48 hrs by SRB assay relative to control; conditions: SK-MEL-2, 48 h, read-out: GI; how it was run: as §2
[32] = Growth inhibition of human UACC62 cells at 10 uM after 48 hrs by SRB assay relative to control; conditions: UACC-62, 48 h, read-out: GI; how it was run: as §2
[33] = Growth inhibition of human OVCAR4 cells at 10 uM after 48 hrs by SRB assay relative to control; conditions: OVCAR-4, 48 h, read-out: GI; how it was run: as §4
[34] = Growth inhibition of human IGROV1 cells at 10 uM after 48 hrs by SRB assay relative to control; conditions: IGROV-1, 48 h, read-out: GI; how it was run: as §4
[35] = Growth inhibition of human LOXIMVI cells at 10 uM after 48 hrs by SRB assay relative to control; conditions: LOX IMVI, read-out: GI; how it was run: as §4
[36] = Growth inhibition of human prostate cancer cells after 48 hrs by SRB assay; conditions: Cancer cell lines; how it was run: as §3
[37] = Growth inhibition of human K562 cells at 10 uM after 48 hrs by SRB assay relative to control; conditions: K562, 48 h, read-out: GI; how it was run: as §4
[38] = Growth inhibition of human COLO205 cells at 10 uM after 48 hrs by SRB assay relative to control; conditions: COLO 205, 48 h, read-out: GI; how it was run: as §4

## COc1cc(CSc2nc3ccc(Cl)cc3c(=O)n2Cc2ccccc2)cc(OC)c1OC
Cancer cell lines [1]
  RatioGI50: 2 - 10
[2]
  inhibition of growth at 10 µM: 61.5%
[3]
  GI50: 3.1 µM
  LC50: 87.5 µM
  TGI: 86.3 µM
[4]
  inhibition of growth at 10 µM: 79.2%
[5]
  inhibition of growth at 10 µM: 69.5%
[6]
  inhibition of growth at 10 µM: 61.2%
[7]
  inhibition of growth at 10 µM: 52.5%
[8]
  inhibition of growth at 10 µM: 75.1%
[9]
  inhibition of growth at 10 µM: 70.6%
[10]
  inhibition of growth at 10 µM: 56.6%
[11]
  inhibition of growth at 10 µM: 66.1%
[12]
  GI50: 5.5 µM
  LC50 (concentration killing 50% of cells): 97.6 µM
  TGI: 66.5 µM
[13]
  inhibition of growth at 10 µM: 79.5%
[14]
  inhibition of growth at 10 µM: 31.3%
[15]
  inhibition of growth at 10 µM: 94.2%
[16]
  inhibition of growth at 10 µM: 56.3%
[17]
  inhibition of growth at 10 µM: 98.2%
[18]
  inhibition of growth at 10 µM: 47.1%
[19]
  GI50: 3.3 µM
  LC50: > 100 µM
  TGI: 59.1 µM
[20]
  inhibition of growth at 10 µM: 67.2%
[21]
  GI50: 4.4 µM
  LC50: 98.9 µM
  TGI: 55.2 µM
[22]
  inhibition of growth at 10 µM: 50%
[23]
  inhibition of growth at 10 µM: 74.4%
[24]
  inhibition of growth at 10 µM: 59.7%
[25]
  inhibition of growth at 10 µM: 88.3%
Cancer cell lines [26]
  RatioGI50: 2 - 10
[27]
  inhibition of growth at 10 µM: 57.8%
[28]
  inhibition of growth at 10 µM: 72.9%
[29]
  inhibition of growth at 10 µM: 53.3%
Cancer cell lines [30]
  RatioGI50: 2 - 10
[31]
  inhibition of growth at 10 µM: 78.6%
[32]
  inhibition of growth at 10 µM: 84.8%
[33]
  inhibition of growth at 10 µM: 48%
[34]
  inhibition of growth at 10 µM: 64.7%
[35]
  inhibition of growth at 10 µM: 60.7%
[36]
  GI50: 4 µM
  LC50 (concentration killing 50% of cells): > 100 µM
  TGI: > 100 µM
[37]
  inhibition of growth at 10 µM: 87.2%

## COc1cc2nc(SCc3cc(OC)c(OC)c(OC)c3)n(-c3ccccc3OC)c(=O)c2cc1OC
[2]
  inhibition of growth at 10 µM: < 10%
[4]
  inhibition of growth at 10 µM: 12%
[5]
  inhibition of growth at 10 µM: 39.2%
[6]
  inhibition of growth at 10 µM: 37%
[7]
  inhibition of growth at 10 µM: 14.9%
[8]
  inhibition of growth at 10 µM: 24.6%
[9]
  inhibition of growth at 10 µM: 53.2%
[10]
  inhibition of growth at 10 µM: < 10%
[11]
  inhibition of growth at 10 µM: 11.4%
[13]
  inhibition of growth at 10 µM: 16.6%
[14]
  inhibition of growth at 10 µM: 28.8%
[15]
  inhibition of growth at 10 µM: 10.1%
[16]
  inhibition of growth at 10 µM: 21.1%
[17]
  inhibition of growth at 10 µM: 100%
[18]
  inhibition of growth at 10 µM: 15.4%
[20]
  inhibition of growth at 10 µM: 13.2%
[38]
  inhibition of growth at 10 µM: < 10%
[22]
  inhibition of growth at 10 µM: < 10%
[23]
  inhibition of growth at 10 µM: < 10%
[24]
  inhibition of growth at 10 µM: 11.5%
[25]
  inhibition of growth at 10 µM: 33.4%
[27]
  inhibition of growth at 10 µM: 12%
[28]
  inhibition of growth at 10 µM: 63.7%
[29]
  inhibition of growth at 10 µM: 11%
[31]
  inhibition of growth at 10 µM: < 10%
[32]
  inhibition of growth at 10 µM: 27.5%
[33]
  inhibition of growth at 10 µM: 16.9%
[34]
  inhibition of growth at 10 µM: 16.9%
[35]
  inhibition of growth at 10 µM: 22.7%
[37]
  inhibition of growth at 10 µM: 72.7%
